{"data": "Experimental data gathered from unrelated publications", "target": "Dual specificity mitogen-activated protein kinase kinase 2 (MAP2K2, Homo sapiens, UniProt P36507)"}
{"SMILES": "Cn1c2c(Cl)c(Cl)ccc2c2cc(N)[nH]c(=O)c21", "read-out": "thermal stability", "technique": "DSF", "tested at": "10 µM", "quantity": "ΔTm", "value": "-0.1 °C"}
{"SMILES": "FC(F)(F)Oc1cccc(-c2cnc3ccc(-c4ccncc4)nn23)c1", "read-out": "enzyme activity", "mode": "inhibitor", "technique": "radiometric", "tested at": "1 µM", "quantity": "activity vs control", "value": "84%"}
{"SMILES": "CCN(CC)CCNC(=O)c1c(C)[nH]c(/C=C2\\C(=O)Nc3ccc(F)cc32)c1C", "read-out": "cell-free assay", "tested at": "0.5 µM", "quantity": "remaining signal", "value": "25.4%"}
{"SMILES": "COc1cc(/C=C/C(=O)CC(=O)/C=C/c2ccc(O)c(OC)c2)ccc1O", "read-out": "enzyme activity", "mode": "inhibitor", "tested at": "1 µM", "quantity": "activity vs control", "value": "91%"}
{"SMILES": "CCC1(CC)NC(=O)c2c(c3ccc(Cl)c(Cl)c3n2C)C1C#N (stereo not shown)", "read-out": "thermal stability", "technique": "DSF", "tested at": "10 µM", "quantity": "ΔTm", "value": "-0.4 °C"}
{"SMILES": "COc1cc2ncnc(Nc3ccc(Oc4ccccc4)cc3C)c2cc1OC", "read-out": "enzyme activity", "mode": "inhibitor", "tested at": "1 µM", "quantity": "inhibition", "value": "41%"}
{"SMILES": "CNC(=O)c1ccc(Nc2ncc(C(F)(F)F)c(NCc3nccnc3N(C)S(C)(=O)=O)n2)cc1", "read-out": "cell-free assay", "technique": "competition with immobilised ligand", "tested at": "0.1 µM", "quantity": "remaining binding", "value": "100%"}
{"SMILES": "N#CC(=C(N)Sc1ccc(N)cc1)c1ccccc1C(F)(F)F", "read-out": "cell-free assay", "tested at": "0.5 µM", "quantity": "remaining signal", "value": "94.5%"}
{"SMILES": "Oc1cccc(-c2nc(N3CCOCC3)c3oc4ncccc4c3n2)c1", "read-out": "enzyme activity", "mode": "inhibitor", "tested at": "10 µM", "quantity": "remaining activity", "value": "115%"}
{"SMILES": "CN(C(=O)c1ccccc1)c1cc(N(C)c2ccc3c(c2)CCc2ccc(C(=O)NCCN4CCOCC4)cc2C3=O)ccc1F", "read-out": "cell-free assay", "technique": "competition with immobilised ligand", "tested at": "1 µM", "quantity": "remaining binding", "value": "100%"}
{"SMILES": "Cn1c2c(c3ccc(Cl)c(Cl)c31)C(C#N)C1(CCCC1)NC2=O (stereo not shown)", "read-out": "thermal stability", "technique": "DSF", "tested at": "10 µM", "quantity": "ΔTm", "value": "-0.4 °C"}
{"SMILES": "N#CCCc1ccc2c(c1)-c1[nH]c3ccc([N+](=O)[O-])cc3c1CC(=O)N2", "read-out": "cell-free assay", "tested at": "0.5 µM", "quantity": "remaining signal", "value": "90.3%"}
{"SMILES": "Cn1c2c(Cl)c(Cl)ccc2c2cc[nH]c(=O)c21", "read-out": "thermal stability", "technique": "DSF", "tested at": "10 µM", "quantity": "ΔTm", "value": "-0.5 °C"}
{"SMILES": "N#Cc1ccc(Nc2ccc3[nH]c(=O)[nH]c3c2)c(Cl)c1", "read-out": "cell-free assay", "technique": "competition with immobilised ligand", "tested at": "1 µM", "quantity": "remaining binding", "value": "93%"}
{"SMILES": "CS(=O)(=O)Nc1cccc(-c2csc(NC(=O)CSc3nc4nccnc4c(=O)n3CCc3ccccc3)n2)c1", "read-out": "enzyme activity", "mode": "inhibitor", "tested at": "10 µM", "quantity": "inhibition", "value": "-1%"}
{"SMILES": "Nc1cnc(N2CCc3cc(S(=O)(=O)Nc4c(F)cc(Cl)cc4F)cc(N4CCCC4=O)c32)nc1", "read-out": "cell-free assay", "technique": "competition with immobilised ligand", "tested at": "1 µM", "quantity": "remaining binding", "value": "92%"}
{"SMILES": "Cn1c2c(c3ccccc31)C(C#N)C(C)(C)NC2=O (stereo not shown)", "read-out": "thermal stability", "technique": "DSF", "tested at": "10 µM", "quantity": "ΔTm", "value": "-0.1 °C"}
{"SMILES": "Cc1ccc(NC(=O)c2ccc(CN3CCN(C)CC3)cc2)cc1Nc1nc(-c2cccnc2)cs1", "read-out": "cell-free assay", "tested at": "0.5 µM", "quantity": "remaining signal", "value": "114%"}
{"SMILES": "Cn1c(=O)n(-c2ccc(C(C)(C)C#N)cc2)c2c3cc(-c4cnc5ccccc5c4)ccc3ncc21", "read-out": "enzyme activity", "mode": "inhibitor", "tested at": "10 µM", "quantity": "remaining activity", "value": "86%"}
{"SMILES": "CN([C@@H]1CCc2c(CC(=O)O)c3cc(S(C)(=O)=O)ccc3n2C1)S(=O)(=O)c1ccc(F)cc1", "read-out": "cell-free assay", "technique": "competition with immobilised ligand", "tested at": "1 µM", "quantity": "remaining binding", "value": "95%"}
{"SMILES": "O=C(Nc1cnn(-c2csc(C(=O)NC3COC3)c2)c1)Nc1c(F)cccc1Cl", "read-out": "enzyme activity", "mode": "inhibitor", "tested at": "5 µM", "quantity": "remaining activity", "value": "90.6%"}
{"SMILES": "CC(C)(C)c1nc(-c2cccc(NS(=O)(=O)c3c(F)cccc3F)c2F)c(-c2ccnc(N)n2)s1", "read-out": "enzyme activity", "mode": "inhibitor", "technique": "radiometric", "tested at": "1 µM", "quantity": "remaining activity", "value": "91%"}
{"SMILES": "C[C@H](NC(=O)c1cnc2n1[C@](C)(Cc1ccc(C#N)cc1)C(=O)N2c1cc(Cl)c(F)c(Cl)c1)C(=O)NC1(c2ccccn2)CC1", "read-out": "cell-free assay", "technique": "competition with immobilised ligand", "tested at": "1 µM", "quantity": "remaining binding", "value": "90%"}
{"SMILES": "Cc1sc(C(=O)NC2COC2)cc1-n1cc(NC(=O)Nc2c(F)cccc2Cl)cn1", "read-out": "enzyme activity", "mode": "inhibitor", "tested at": "10 µM", "quantity": "remaining activity", "value": "99.5%"}
{"SMILES": "COc1cc(-c2cc(-c3ccc(N4CCNCC4)cc3)cnc2C)cc(OC)c1OC", "read-out": "enzyme activity", "mode": "inhibitor", "tested at": "1 µM", "quantity": "inhibition", "value": "8%"}
{"SMILES": "CC(C)(O)[C@H]1CC[C@H](Nc2ccc3ncc(-c4cccc(C(F)(F)F)c4)n3n2)CC1", "read-out": "enzyme activity", "mode": "inhibitor", "tested at": "1 µM", "quantity": "remaining activity", "value": "101%"}
{"SMILES": "CS(=O)(=O)N1CCCC(NC(=O)[C@H](CCC2CCCCC2)NC(=O)c2ccc(CNC(=O)c3cnc4ccccn34)cc2)C1 (stereo partly shown)", "read-out": "cell-free assay", "technique": "competition with immobilised ligand", "tested at": "0.1 µM", "quantity": "remaining binding", "value": "100%"}
{"SMILES": "CN1CC(Oc2cnc(C#N)cc2-c2ccn3nc(NC(=O)C4CC4)cc3c2)C1", "read-out": "enzyme activity", "mode": "inhibitor", "tested at": "1 µM", "quantity": "inhibition", "value": "14%"}
{"SMILES": "Cn1c2c(c3ccc(Cl)c(Cl)c31)C(C#N)C1(CCNCC1)NC2=O (racemic)", "read-out": "thermal stability", "technique": "DSF", "tested at": "10 µM", "quantity": "ΔTm", "value": "-0.4 °C"}
{"SMILES": "Cn1cc(Cl)c2c(Oc3c(F)cc(Nc4cc(Cl)nc(N)n4)cc3F)ccnc21", "read-out": "cell-free assay", "technique": "competition with immobilised ligand", "tested at": "0.1 µM", "quantity": "remaining binding", "value": "100%"}
{"SMILES": "COc1cc(Nc2cnc(C#N)c(O[C@H](C)CN(C)C)n2)ncc1-c1cnn(C)c1", "read-out": "enzyme activity", "mode": "inhibitor", "technique": "radiometric", "tested at": "10 µM", "quantity": "remaining activity", "value": "57%"}
